Laboratory results as given in ChEMBL document CHEMBL1649256, “Comparison of assessment of oxygen consumption, Etest, and CLSI M38-A2 broth microdilution methods for evaluation of the susceptibility of Aspergillus fumigatus to posaconazole” (2009).

Assays:
Type in all cases: functional
[1] = system: Aspergillus fumigatus; experiment: Antimicrobial activity against Aspergillus fumigatus isolate 50 after 48 hrs by Etest; conditions: isolate 50, 48 h
[2] = system: Aspergillus fumigatus; experiment: Antimicrobial activity against Aspergillus fumigatus isolate 50 by oxygen consumption method
[3] = system: Aspergillus fumigatus; experiment: Antimicrobial activity against Aspergillus fumigatus isolate 28 after 48 hrs by Etest; conditions: isolate 28, 48 h
Procedure, shortened: (§1)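 Etest strips on RPMI 1640 agar with 2% glucose, pH 7.0, run per manufacturer's instructions. Incubated at 35°C; MIC read at 48 h.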

[4] = system: Aspergillus fumigatus; experiment: Antimicrobial activity against Aspergillus fumigatus isolate 24 by CLSI M38-A2 broth microdilution method
Procedure, shortened: (§2)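 Reference broth microdilution per CLSI M38-A2. MIC read as absence of visible growth at 48 h. C. parapsilosis ATCC 22019 and C. krusei ATCC 6258 QC strains run in each test session.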

[5] = system: Aspergillus fumigatus; experiment: Antimicrobial activity against Aspergillus fumigatus isolate 31 after 48 hrs by Etest; conditions: isolate 31, 48 h; procedure, shortened: as §1
[6] = system: Aspergillus fumigatus; experiment: Antimicrobial activity against Aspergillus fumigatus isolate 11 after 24 hrs by Etest; conditions: isolate 11, 24 h
Procedure, shortened: (§3)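 Posaconazole Etest strips placed on RPMI 1640 agar with 2% glucose, pH 7.0, and run per the strip maker's instructions. Incubation at 35°C, with the MIC read at 24 h and at 48 h.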

[7] = system: Aspergillus fumigatus; experiment: Antimicrobial activity against Aspergillus fumigatus isolate 32 by oxygen consumption method
Procedure, shortened: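 Conidial suspension in RPMI 1640 broth, tested at two posaconazole levels (0.25 and 2 μg/ml). Agitated for 12 h at 37°C in a biological oxygen monitor. MIC derived from continuous monitoring and quantification of the available oxygen.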

[8] = system: Aspergillus fumigatus; experiment: Antimicrobial activity against Aspergillus fumigatus isolate 31 by CLSI M38-A2 broth microdilution method; procedure, shortened: as §2
[9] = system: Aspergillus fumigatus; experiment: Antimicrobial activity against Aspergillus fumigatus isolate 28 after 24 hrs by Etest; conditions: isolate 28, 24 h
Procedure, shortened: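 Etest strips on RPMI 1640 agar with 2% glucose, pH 7.0, run per manufacturer's instructions. Incubated at 35°C; MIC read at 24 h.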

[10] = system: Aspergillus fumigatus; experiment: Antimicrobial activity against Aspergillus fumigatus isolate 14 by oxygen consumption method
Procedure, shortened: (§4)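 Conidial suspension in RPMI 1640 broth with posaconazole at 0.25 and 2 μg/ml. Tubes agitated 12 h at 37°C in a biological oxygen monitor. Available oxygen was monitored continuously, and the MIC was assigned from the oxygen quantification.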

[11] = system: Aspergillus fumigatus; experiment: Antimicrobial activity against Aspergillus fumigatus isolate 22 by CLSI M38-A2 broth microdilution method; procedure, shortened: as §2
[12] = system: Aspergillus fumigatus; experiment: Antimicrobial activity against Aspergillus fumigatus isolate 13 after 48 hrs by Etest; conditions: isolate 13, 48 h; procedure, shortened: as §3
[13] = system: Aspergillus fumigatus; experiment: Antimicrobial activity against Aspergillus fumigatus isolate 2 after 48 hrs by Etest; conditions: isolate 2, 48 h; procedure, shortened: as §3
[14] = system: Aspergillus fumigatus; experiment: Antimicrobial activity against Aspergillus fumigatus isolate 39 after 24 hrs by Etest; conditions: isolate 39, 24 h
Procedure, shortened: (§5)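 Posaconazole Etest strips on RPMI 1640 agar with 2% glucose, pH 7.0, run per the strip maker's instructions. Incubated at 35°C. MIC read at 24 h and at 48 h, matching the time in each line.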

[15] = system: Aspergillus fumigatus; experiment: Antimicrobial activity against Aspergillus fumigatus isolate 43 after 48 hrs by Etest; conditions: isolate 43, 48 h; procedure, shortened: as §5
[16] = system: Aspergillus fumigatus; experiment: Antimicrobial activity against Aspergillus fumigatus isolate 45 after 48 hrs by Etest; conditions: isolate 45, 48 h
[17] = system: Aspergillus fumigatus; experiment: Antimicrobial activity against Aspergillus fumigatus isolate 40 after 24 hrs by Etest; conditions: isolate 40, 24 h; procedure, shortened: as §5
[18] = system: Aspergillus fumigatus; experiment: Antimicrobial activity against Aspergillus fumigatus isolate 13 by oxygen consumption method; procedure, shortened: as §4

Measured: MIC

CC[C@@H]([C@H](C)O)n1ncn(-c2ccc(N3CCN(c4ccc(OC[C@@H]5CO[C@@](Cn6cncn6)(c6ccc(F)cc6F)C5)cc4)CC3)cc2)c1=O [POSACONAZOLE]
≥ 0.5 µg/mL: [18]
0.25 µg/mL: [1] | [3] | [9] | [12]
≤ 0.25 µg/mL: [2] | [7] | [10]
1 µg/mL: [13] | [14]
0.06 µg/mL: [15]
0.125 µg/mL: all other assays above
